ChEMBL document CHEMBL1157379, “Transcriptional response of Candida parapsilosis following exposure to farnesol” (2007)
Activity calls are given as the source filed them. The calls are words filed in the database; no cut-off is given here.

Experiments:
Candida parapsilosis [1] = experiment: Decrease in CGD gene ortholog accession number orf19.7118 expression in Candida parapsilosis CLIB214 at 50 uM after 2 hrs by microarray based transcriptional profiling relative to control; type: functional
Method in brief: (§1)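 Strain CLIB214 grown overnight in YPD at 30°C, diluted to A600 0.2 in fresh YPD at 30°C. After 4 h (A600 0.8), farnesol (40 mM methanol stock) added to 50 μM final, or an equal methanol volume as control; cells harvested 2 h later. RNA was accepted only with a 28S/18S ratio of 1.6–2.2. Cy3/Cy5-dCTP-labelled cDNA was made from 25 μg total RNA. Hybridisation was to duplicate-spotted 68-mer oligo arrays (3,849 genes) at 42°C for about 16 h. Six individual comparisons.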

Candida parapsilosis [2] = experiment: Increase in ENA2 gene expression in Candida parapsilosis CLIB214 at 50 uM after 2 hrs by microarray based transcriptional profiling relative to control; type: functional
Method in brief: (§2)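 Strain grown overnight in YPD at 30°C, diluted to A600 0.2 in YPD at 30°C; farnesol (40 mM methanol stock) added at 4 h (A600 0.8), final 50 μM; methanol-only control. Cells collected 2 h later for RNA. Labelled cDNA from 25 μg total RNA (Cy3/Cy5-dCTP) hybridized to 68-mer oligo arrays at 42°C ~16 h; six individual comparisons analysed statistically.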

Candida parapsilosis [3] = experiment: Increase in CGD gene ortholog accession number orf19.6539 expression in Candida parapsilosis CLIB214 at 50 uM after 2 hrs by microarray based transcriptional profiling relative to control; type: functional; method in brief: as §1
Candida parapsilosis [4] = experiment: Increase in CGD gene ortholog accession number orf19.3544 expression in Candida parapsilosis CLIB214 at 50 uM after 2 hrs by microarray based transcriptional profiling relative to control; type: functional; method in brief: as §1
Candida parapsilosis [5] = experiment: Increase in CGD gene ortholog accession number orf19.3185 expression in Candida parapsilosis CLIB214 at 50 uM after 2 hrs by microarray based transcriptional profiling relative to control; type: functional; method in brief: as §1
Candida parapsilosis [6] = experiment: Increase in ATP2 gene expression in Candida parapsilosis CLIB214 at 50 uM after 2 hrs by microarray based transcriptional profiling relative to control; type: functional; method in brief: as §1
Candida parapsilosis [7] = experiment: Decrease in CGD gene ortholog accession number orf19.2328 expression in Candida parapsilosis CLIB214 at 50 uM after 2 hrs by microarray based transcriptional profiling relative to control; type: functional
Method in brief: (§3)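 Cells in YPD at 30°C treated with 50 μM farnesol at 4 h, with a methanol control. RNA harvested 2 h later and kept only if 28S/18S ratio was 1.6–2.2 with no degradation. 25 μg total RNA oligo-dT primed and labeled with Cy3/Cy5-dCTP. Labeled cDNA hybridized about 16 h at 42°C to duplicate-spotted 68-mer oligo arrays. Six individual comparisons analyzed statistically.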

Candida parapsilosis [8] = experiment: Decrease in ZCF23 gene expression in Candida parapsilosis CLIB214 at 50 uM after 2 hrs by microarray based transcriptional profiling relative to control; type: functional; method in brief: as §1
Candida parapsilosis [9] = experiment: Decrease in CGD gene ortholog accession number orf19.2308 expression in Candida parapsilosis CLIB214 at 50 uM after 2 hrs by microarray based transcriptional profiling relative to control; type: functional; method in brief: as §3
Candida parapsilosis [10] = experiment: Decrease in CGD gene ortholog accession number orf19.409 expression in Candida parapsilosis CLIB214 at 50 uM after 2 hrs by microarray based transcriptional profiling relative to control; type: functional; method in brief: as §3
Candida parapsilosis [11] = experiment: Increase in DOT5 gene expression in Candida parapsilosis CLIB214 at 50 uM after 2 hrs by microarray based transcriptional profiling relative to control; type: functional; method in brief: as §2
Candida parapsilosis [12] = experiment: Increase in GenBank accession number NP_983467.1 expression in Candida parapsilosis CLIB214 at 50 uM after 2 hrs by microarray based transcriptional profiling relative to control; type: functional; method in brief: as §2
Candida parapsilosis [13] = experiment: Increase in KEX2 gene expression in Candida parapsilosis CLIB214 at 50 uM after 2 hrs by microarray based transcriptional profiling relative to control; type: functional; method in brief: as §2
Candida parapsilosis [14] = experiment: Increase in RTA3 gene expression in Candida parapsilosis CLIB214 at 50 uM after 2 hrs by microarray based transcriptional profiling relative to control; type: functional; method in brief: as §2
Candida parapsilosis [15] = experiment: Antifungal activity against Candida parapsilosis CLIB214 assessed as induction of cell death at 50 uM added 4 hrs after […] growth after 2 hrs by colony counting method; type: functional
Method in brief: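 Type strain grown overnight in YPD at 30°C, diluted to A600 0.2 in YPD; farnesol (40 mM stock in methanol) added at a final 50 μM, with a methanol-only control. Viability was measured by CFU counts taken 1 h and 2 h after addition.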

Candida parapsilosis [16] = experiment: Increase in CGD gene ortholog accession number orf19.1230 expression in Candida parapsilosis CLIB214 at 50 uM after 2 hrs by microarray based transcriptional profiling relative to control; type: functional; method in brief: as §1
Candida parapsilosis [17] = experiment: Increase in NIT2 gene expression in Candida parapsilosis CLIB214 at 50 uM after 2 hrs by microarray based transcriptional profiling relative to control; type: functional; method in brief: as §2
Candida parapsilosis [18] = experiment: Antifungal activity against Candida parapsilosis CLIB214 assessed as growth inhibition at 10 to 20 uM added 4 hrs after […] growth; type: functional, organism-based
Candida parapsilosis [19] = experiment: Increase in CGD gene ortholog accession number orf19.854 expression in Candida parapsilosis CLIB214 at 50 uM after 2 hrs by microarray based transcriptional profiling relative to control; type: functional; method in brief: as §2
Candida parapsilosis [20] = experiment: Decrease in CGD gene ortholog accession number orf19.2097 expression in Candida parapsilosis CLIB214 at 50 uM after 2 hrs by microarray based transcriptional profiling relative to control; type: functional; method in brief: as §3
Candida parapsilosis [21] = experiment: Decrease in CGD gene ortholog accession number orf19.4372 expression in Candida parapsilosis CLIB214 at 50 uM after 2 hrs by microarray based transcriptional profiling relative to control; type: functional; method in brief: as §3
Candida parapsilosis [22] = experiment: Decrease in CGD gene ortholog accession number orf19.5877 expression in Candida parapsilosis CLIB214 at 50 uM after 2 hrs by microarray based transcriptional profiling relative to control; type: functional; method in brief: as §3
Candida parapsilosis [23] = experiment: Effect on GDH2 gene expression in Candida parapsilosis CLIB214 by microarray based transcriptional profiling; type: functional, organism-based; method in brief: as §1
Candida parapsilosis [24] = experiment: Antifungal activity against Candida parapsilosis CLIB214 assessed as growth inhibition at 50 uM added after 2 hrs of bacterial growth measured after 4 hrs; type: functional; conditions: Lodderomyces parapsilosis
Method in brief: (§4)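 Overnight YPD culture at 30°C diluted to A600 0.2 in YPD. Farnesol added to 50 μM final at 2, 4, 6 or 8 h of growth (A600 about 0.8 at 4 h, 2.3 at 6 h, 6 at 8 h). Growth compared with methanol controls by A600 or cell counts.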

Candida parapsilosis [25] = experiment: Antifungal activity against Candida parapsilosis CLIB214 assessed as growth inhibition at 50 uM added after 4 hrs of bacterial growth measured after 4 hrs; type: functional; conditions: Lodderomyces parapsilosis, CLIB214, 4 h; method in brief: as §4
Candida parapsilosis [26] = experiment: Increase in CGD gene ortholog accession number orf19.6018 expression in Candida parapsilosis CLIB214 at 50 uM after 2 hrs by microarray based transcriptional profiling relative to control; type: functional; method in brief: as §1
Candida parapsilosis [27] = experiment: Antifungal activity against Candida parapsilosis CLIB214 assessed as growth inhibition at 50 uM added after 8 hrs of bacterial growth measured after 4 hrs; type: functional; conditions: Lodderomyces parapsilosis; method in brief: as §4

Compound: CC(C)=CCC/C(C)=C/CC/C(C)=C/CO [FARNESOL]
- fold change (FC) (Candida parapsilosis [1]): 1.56
- fold change (FC) (Candida parapsilosis [2]): 1.77
- fold change (FC) (Candida parapsilosis [3]): 1.5
- fold change (FC) (Candida parapsilosis [4]): 1.87
- fold change (FC) (Candida parapsilosis [5]): 1.6
- fold change (FC) (Candida parapsilosis [6]): 2.16
- fold change (FC) (Candida parapsilosis [7]): 1.5
- fold change (FC) (Candida parapsilosis [8]): 1.97
- fold change (FC) (Candida parapsilosis [9]): 1.7
- fold change (FC) (Candida parapsilosis [10]): 2.21
- fold change (FC) (Candida parapsilosis [11]): 1.5
- fold change (FC) (Candida parapsilosis [12]): 3.16
- fold change (FC) (Candida parapsilosis [13]): 1.57
- fold change (FC) (Candida parapsilosis [14]): 1.67
- Activity (Candida parapsilosis [15]): 20%
- fold change (FC) (Candida parapsilosis [16]): 1.53
- fold change (FC) (Candida parapsilosis [17]): 1.86
- Activity (Candida parapsilosis [18]): inactive
- fold change (FC) (Candida parapsilosis [19]): 1.69
- fold change (FC) (Candida parapsilosis [20]): 1.53
- fold change (FC) (Candida parapsilosis [21]): 1.67
- fold change (FC) (Candida parapsilosis [22]): 3.22
- Activity (Candida parapsilosis [23]): inactive
- inhibition at 50 µM (Candida parapsilosis [24]): 71%
- inhibition at 50 µM (Candida parapsilosis [25]): 83%
- fold change (FC) (Candida parapsilosis [26]): 2.07
- inhibition at 50 µM (Candida parapsilosis [27]): 16%
